Columns and labels:
[1] = Cytotoxicity in human MT4 cells assessed as reduction in cell viability; type: cell-based
[2] = Selectivity index, ratio of CC50 for human MT4 cells to EC50 for HIV1 3B; type: toxicity, cell-based; details: read-out: Ratio CC50/EC50
[3] = target: Human immunodeficiency virus type 1 reverse transcriptase (Human immunodeficiency virus 1, UniProt Q72547); assay: Inhibition of RNA-dependent DNA polymerase activity of HIV1 reverse transcriptase using poly(rA)/pligo(dT) template
[4] = system: Human immunodeficiency virus 1; assay: Antiviral activity against HIV1 3B infected in human MT4 cells assessed inhibition of viral-induced cytopathic effect after 5 days; type: functional, organism-based; details: Human immunodeficiency virus 1, 3B, MT4, 120 h
In short: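 MT-4 cells infected with HIV-1 IIIB at about 100 times the CCID50 per mL of suspension, then mixed 1:1 with serial compound dilutions and incubated at 37 °C for five days. Viable cell number was then determined.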

[5] = target: Human immunodeficiency virus type 1 reverse transcriptase (Human immunodeficiency virus 1, UniProt Q72547, L100I); assay: Inhibition of HIV1 reverse transcriptase L100I mutant by RNA-dependent DNA polymerase activity assay
[6] = target: Human immunodeficiency virus type 1 reverse transcriptase (Human immunodeficiency virus 1, UniProt Q72547, Y181I); assay: Inhibition of HIV1 reverse transcriptase Y181I mutant by RNA-dependent DNA polymerase activity assay
[7] = target: Human immunodeficiency virus type 1 reverse transcriptase (Human immunodeficiency virus 1, UniProt Q72547, K103N); assay: Inhibition of HIV1 reverse transcriptase K103N mutant by RNA-dependent DNA polymerase activity assay

| Compound | CC50 [1] | selectivity ratio [2] | IC50 [3] | EC50 [4] | IC50 [5] | IC50 [6] | IC50 [7] |
| --- | --- | --- | --- | --- | --- | --- | --- |
| O=C1Nc2ccc(Cl)cc2[C@@](C#CC2CC2)(C(F)(F)F)O1 [EFAVIRENZ] | > 6000 nM |  |  |  |  |  |  |
| Cc1cccc(S(=O)(=O)n2c(=O)[nH]c3ccc(Cl)cc32)c1 | > 308000 nM | > 20500 | 21 nM | 15.1 nM | 70 nM | > 40000 nM | 10000 nM |
| Cc1ccc(S(=O)(=O)n2c(=O)[nH]c3ccc(Cl)cc32)cc1C | > 371000 nM | > 61900 | 4 nM | 6 nM | 30 nM | > 40000 nM | 2610 nM |
| Cc1cc(C)cc(S(=O)(=O)n2c(=O)[nH]c3ccc(Cl)cc32)c1 |  | 17800 |  | 2.2 nM | 9 nM | > 40000 nM | 400 nM |
| Cc1ccc(S(=O)(=O)n2c(=O)[nH]c3ccc(Cl)cc32)c(C)c1 | 39300 nM | 327 | 630 nM | 120 nM |  |  |  |
| O=c1[nH]c2ccc(Cl)cc2n1S(=O)(=O)c1cccc(C(F)(F)F)c1 | > 332000 nM | > 664 | 1720 nM | 500 nM |  |  |  |
| Cc1ccc(C)c(S(=O)(=O)n2c(=O)[nH]c3ccc(Cl)cc32)c1 | > 371000 nM | > 37100 | 49 nM | 9.7 nM | 380 nM | > 40000 nM | > 40000 nM |
| Cc1cc(C)c(C)c(S(=O)(=O)n2c(=O)[nH]c3ccc(Cl)cc32)c1C | ≥ 343000 nM | > 5410 | 40 nM | 63 nM | 180 nM | > 40000 nM | > 40000 nM |
| Cc1ccnc2c1NC(=O)c1cccnc1N2C1CC1 [NEVIRAPINE] | > 15000 nM |  |  |  |  |  |  |
| Cc1cc(C)c(S(=O)(=O)n2c(=O)[nH]c3ccc(Cl)cc32)c(C)c1 | > 356000 nM | > 355 | 1.2 nM | 1000 nM | 10 nM | > 40000 nM | > 40000 nM |
| Cc1ccccc1S(=O)(=O)n1c(=O)[nH]c2ccc(Cl)cc21 | > 387000 nM | > 201 | 269 nM | 1920 nM |  |  |  |
| COc1cccc(S(=O)(=O)n2c(=O)[nH]c3ccc(Cl)cc32)c1 | > 369000 nM | > 10500 | 52 nM | 35 nM | 330 nM | > 40000 nM | 10900 nM |
| Cc1c(C)c(C)c(S(=O)(=O)n2c(=O)[nH]c3ccc(Cl)cc32)c(C)c1C | 236000 nM | 1830 | 47 nM | 129 nM | 80 nM | > 40000 nM | 6700 nM |
| O=c1[nH]c2ccc(Cl)cc2n1S(=O)(=O)c1cc(C(F)(F)F)cc(C(F)(F)F)c1 | 32300 nM | 104 | 310 nM | 310 nM |  |  |  |
| O=c1[nH]c2ccc(Cl)cc2n1S(=O)(=O)c1cccc(OC(F)(F)F)c1 | > 128000 nM | > 35 | 305 nM | 3660 nM |  |  |  |
| Cc1cc(C)cc(S(=O)(=O)n2c(=O)[nH]c3ccc(Cl)nc32)c1 | > 272000 nM | > 10500 | 20 nM | 26 nM | 70 nM | 27000 nM | 2800 nM |
| Cc1ccc(S(=O)(=O)n2c(=O)[nH]c3ccc(Cl)cc32)cc1 | 134000 nM | 2900 | 149 nM | 46 nM |  |  |  |

Reference: ChEMBL document CHEMBL1156899, “Novel 1,3-dihydro-benzimidazol-2-ones and their analogues as potent non-nucleoside HIV-1 reverse transcriptase inhibitors” (Bioorg Med Chem, 2010)
